In one data set the target is Cruzipain (Trypanosoma cruzi, UniProt P25779). Kind of data set: Inhibitory activity against cruzain, the major cysteine protease found in Trypanosoma cruzi. Summed up:
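Enzyme and inhibitor (in DMSO) preincubated 5 min before substrate addition. Read at ex 355/em 450 nm at four time points in the linear region. Activity taken against no-inhibitor controls, run in duplicate. Ki obtained from Williams–Morrison tight-binding fit.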

In a further data set the target is Procathepsin L (Homo sapiens, UniProt P07711). Put plainly: Inhibitory activity against human Cathepsin L. In a few lines: (§1)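 Buffer was 0.25 M sodium acetate pH 5.5 with 2 mM EDTA, 0.015% Brij-35 and 1 mM DTT. 5 min enzyme–inhibitor preincubation, ex 355/em 450 nm, duplicate wells. Ki obtained from Williams–Morrison fit.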
Another data set addresses Cathepsin B (Homo sapiens, UniProt P07858). Put plainly: Inhibitory activity against human Cathepsin B. In a few lines:
as §1

Data set [1] in a line: Aqueous solubility using UV analysis. The data set is classed as physicochemical. Summed up:
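Solubility measured by an outside lab after 2 h preincubation of inhibitor in pH 7.4 aqueous buffer at 37 °C. Quantitated by UV absorbance at 211 nm.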

Structures are written as SMILES. Values after ≈ are worked out from the molar mass of the structure shown.

Sequence of Procathepsin L (P07711 whole entry): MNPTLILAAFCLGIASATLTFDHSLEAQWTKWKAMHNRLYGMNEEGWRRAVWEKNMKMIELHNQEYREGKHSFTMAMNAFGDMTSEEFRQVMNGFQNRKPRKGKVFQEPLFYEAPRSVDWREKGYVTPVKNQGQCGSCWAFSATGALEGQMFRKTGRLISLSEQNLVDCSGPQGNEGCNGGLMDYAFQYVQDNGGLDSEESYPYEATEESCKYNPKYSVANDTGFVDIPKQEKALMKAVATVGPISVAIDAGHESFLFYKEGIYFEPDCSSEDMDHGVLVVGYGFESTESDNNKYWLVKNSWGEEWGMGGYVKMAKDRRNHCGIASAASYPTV
Sequence of Cruzipain (P25779 whole entry): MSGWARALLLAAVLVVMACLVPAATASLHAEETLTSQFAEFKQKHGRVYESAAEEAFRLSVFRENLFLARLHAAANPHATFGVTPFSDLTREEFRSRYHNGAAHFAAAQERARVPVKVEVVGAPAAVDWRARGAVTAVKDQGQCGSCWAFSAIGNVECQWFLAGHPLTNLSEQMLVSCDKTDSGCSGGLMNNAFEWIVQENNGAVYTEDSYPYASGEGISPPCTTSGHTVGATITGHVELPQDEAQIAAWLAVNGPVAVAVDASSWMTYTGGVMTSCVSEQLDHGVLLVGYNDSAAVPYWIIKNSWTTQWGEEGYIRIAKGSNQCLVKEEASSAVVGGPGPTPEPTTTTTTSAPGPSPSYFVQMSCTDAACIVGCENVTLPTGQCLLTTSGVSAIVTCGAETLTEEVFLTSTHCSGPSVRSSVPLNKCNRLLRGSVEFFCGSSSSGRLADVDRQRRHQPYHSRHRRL

Regarding `O=C(N[C@@H](Cc1ccccc1)C(=O)N[C@@H](Cc1ccccc1)C(=O)CSCCc1ccccc1)OCc1ccccc1`, the inhibition constant Ki (in general, a measure of affinity in units of concentration, obtained from inhibition or displacement) on Cruzipain was found to be 4.2 nM.

As for `O=C(N[C@@H](Cc1ccccc1)C(=O)N[C@@H](Cc1ccccc1)C(=O)CSCCCc1ccccc1)OCc1ccccc1`, the Ki on Procathepsin L came to 2.8 nM; on Cathepsin B, 45.4 nM; at Cruzipain, 2 nM.

At Cruzipain, `CC(C)CCSCC(=O)[C@H](Cc1ccccc1)NC(=O)[C@H](Cc1ccccc1)NC(=O)OCc1ccccc1` displayed a Ki of 30.1 nM.

Regarding `O=C(N[C@@H](Cc1ccccc1)C(=O)N[C@@H](Cc1ccccc1)C(=O)CSCCCc1ccccc1)OCc1cccnc1`, the Ki at Cruzipain is 5.5 nM.

Consider `CCOC(=O)CCSCC(=O)[C@H](Cc1ccccc1)NC(=O)[C@H](CC(C)C)NC(=O)N1CCOCC1`, for which, on Cruzipain, the affinity, expressed as Ki, was 69.6 nM. Against the preceding compound, the Ki is about 13-fold higher.

In the case of `CC(C)(C)SCC(=O)[C@H](Cc1ccccc1)NC(=O)[C@H](Cc1ccccc1)NC(=O)OCc1cccnc1`, the concentration in solution in data set [1] (solubility) came to 288 µM (≈ 154 µg/mL). On Cruzipain, this compound had an inhibition constant Ki of 4.6 nM.

`CCOC(=O)CCSCC(=O)[C@H](Cc1ccccc1)NC(=O)[C@H](Cc1ccccc1)NC(=O)OCc1ccccn1` yielded an inhibition constant (Ki) at Cruzipain of 30.4 nM.

As for `O=C(N[C@@H](Cc1ccccc1)C(=O)N[C@@H](Cc1ccccc1)C(=O)CSC1CCCC1)OCc1ccccc1`, the affinity on Cruzipain, expressed as Ki, was 34.3 nM. This Ki and that of the compound before are within 1.5-fold of each other.

`CC(C)C[C@H](NC(=O)N1CCOCC1)C(=O)N[C@@H](Cc1ccccc1)C(=O)CSCCCc1ccccc1`: the Ki on Cruzipain was 131 nM.

Consider `CC(C)C[C@H](NC(=O)OCc1ccccc1)C(=O)N[C@@H](Cc1ccccc1)C(=O)CSC(C)(C)C`, for which the results for the inhibitory constant (Ki) at Procathepsin L, at Cathepsin B and on Cruzipain were 7.9 nM, 112 nM and 1.3 nM, respectively.

For the compound `CCOC(=O)C(C)SCC(=O)[C@H](Cc1ccccc1)NC(=O)[C@H](Cc1ccccc1)NC(=O)OCc1ccccc1` (some centres undefined), the Ki at Cruzipain was 37 nM.

Take `CC(C)(C)SCC(=O)[C@H](CCc1ccccc1)NC(=O)[C@H](Cc1ccccc1)NC(=O)OCc1cccnc1`: the results for the inhibitory constant (Ki) at Procathepsin L, on Cathepsin B and at Cruzipain were 9.6 nM, 600 nM and 1.4 nM, respectively.

For `CC(C)C[C@H](NC(=O)N1CCOCC1)C(=O)N[C@@H](Cc1ccccc1)C(=O)CSC(C)(C)C`, the Ki on Cruzipain is 59.7 nM. That is a double-digit nanomolar value.

As to `CCOC(=O)CCSCC(=O)[C@H](Cc1ccccc1)NC(=O)[C@H](Cc1ccccc1)NC(=O)N1CCOCC1`, the Ki on Cruzipain amounted to 59.1 nM.

For the compound `CCOC(=O)CCSCC(=O)[C@H](Cc1ccccc1)NC(=O)[C@H](Cc1ccccc1)NC(=O)OCc1cccnc1`, the affinity on Cruzipain corresponds to a Ki of 22.7 nM.

`CCC(C)SCC(=O)[C@H](Cc1ccccc1)NC(=O)[C@H](Cc1ccccc1)NC(=O)OCc1ccccc1` (some centres undefined) showed an inhibition constant (Ki) at Cruzipain of 5.8 nM.

As for `O=C(N[C@@H](Cc1ccccc1)C(=O)N[C@@H](Cc1ccccc1)C(=O)CSC1CCCCC1)OCc1ccccc1`, on Cruzipain, the inhibitory constant (Ki) came to 7.5 nM.

In turn, `CC(C)(C)CC(C)(CC(C)(C)C)SCC(=O)[C@H](Cc1ccccc1)NC(=O)[C@H](Cc1ccccc1)NC(=O)OCc1ccccc1` had a Ki on Cruzipain of 5 nM.

`CC(C)(C)SCC(=O)[C@H](Cc1ccccc1)NC(=O)[C@H](Cc1ccccc1)NC(=O)OCc1ccccc1`: the values for the inhibition constant Ki on Procathepsin L, at Cathepsin B and on Cruzipain were 1.7 nM, 45 nM and 2.5 nM, respectively. Moreover, the concentration in solution in data set [1] (solubility) was 70 µM (≈ 37.3 µg/mL).

In turn, `CCOC(=O)CCSCC(=O)[C@H](Cc1ccccc1)NC(=O)[C@H](CC(C)C)NC(=O)OCc1ccccc1` had a Ki on Cruzipain of 8 nM.

Take `CCOC(=O)CCSCC(=O)[C@H](Cc1ccccc1)NC(=O)[C@H](Cc1ccccc1)NC(=O)OCc1ccccc1`: the results for the inhibition constant Ki on Procathepsin L, at Cathepsin B and at Cruzipain were 1.5 nM, 42.7 nM and 2.9 nM, respectively.

Consider `CC(C)(C)SCC(=O)[C@H](Cc1ccccc1)NC(=O)[C@H](Cc1ccccc1)NC(=O)N1CCOCC1`, for which the Ki at Cruzipain came out at 54.6 nM.

Turning to `CC(C)C[C@H](NC(=O)OCc1ccccc1)C(=O)N[C@@H](Cc1ccccc1)C(=O)CSCCCc1ccccc1`, the figures for the Ki at Procathepsin L, on Cathepsin B and at Cruzipain were 4.7 nM, 136 nM and 1 nM, respectively.

As for `CC(C)SCC(=O)[C@H](Cc1ccccc1)NC(=O)[C@H](Cc1ccccc1)NC(=O)OCc1ccccc1`, the affinity on Cruzipain corresponds to a Ki of 4.6 nM. This lies in the single-digit nanomolar range.

As for `CC(C)C[C@H](NC(=O)OCc1ccccc1)C(=O)N[C@@H](Cc1ccccc1)C(=O)CSC(C)C`, on Cruzipain, the Ki was 7.8 nM.

`COc1ccc(CSCC(=O)[C@H](Cc2ccccc2)NC(=O)[C@H](Cc2ccccc2)NC(=O)OCc2ccccc2)cc1` had an inhibition constant (Ki) on Cruzipain of 32.4 nM.

As to `CC(C)C[C@H](NC(=O)OCc1cccnc1)C(=O)N[C@@H](CCc1ccccc1)C(=O)CSCCCc1ccccc1`, the Ki on Procathepsin L was determined as 144 nM; at Cathepsin B, 1700 nM; on Cruzipain, 1.1 nM.

`O=C(N[C@@H](Cc1ccccc1)C(=O)N[C@@H](Cc1ccccc1)C(=O)CSCc1ccccc1)OCc1ccccc1` yielded a Ki on Cruzipain of 44 nM. This counts as double-digit nanomolar.

On to `CC(C)(C)c1ccc(CSCC(=O)[C@H](Cc2ccccc2)NC(=O)[C@H](Cc2ccccc2)NC(=O)OCc2ccccc2)cc1`, for which, on Cruzipain, the Ki stood at 22 nM.

On to `CC(C)(C)CC(C)(C)SCC(=O)[C@H](Cc1ccccc1)NC(=O)[C@H](Cc1ccccc1)NC(=O)OCc1ccccc1`, for which the Ki on Cruzipain was 10.4 nM.

`CC(C)C[C@H](NC(=O)OCc1ccccn1)C(=O)N[C@@H](Cc1ccccc1)C(=O)CSC(C)(C)C`: the inhibition constant Ki at Cruzipain is 13.8 nM.

For the compound `CCOC(=O)CSCC(=O)[C@H](Cc1ccccc1)NC(=O)[C@H](Cc1ccccc1)NC(=O)OCc1ccccc1`, the Ki at Cruzipain was 31.2 nM.

On Cruzipain, `O=C(CSCCCc1ccccc1)[C@H](Cc1ccccc1)NC(=O)[C@H](Cc1ccccc1)NC(=O)N1CCOCC1` yielded an inhibition constant Ki of 216 nM.

Take `O=C(N[C@@H](Cc1ccccc1)C(=O)N[C@@H](Cc1ccccc1)C(=O)CSCc1ccc(Cl)cc1)OCc1ccccc1`: on Cruzipain, the inhibition constant (Ki) came out at 82.7 nM. This Ki is about 2.6-fold lower than that of the compound before.

Turning to `CC(C)C[C@H](NC(=O)OCc1cccnc1)C(=O)N[C@@H](Cc1ccccc1)C(=O)CSC(C)(C)C`, in data set [1], the solubility – broadly, the dissolved amount per volume that the medium holds – came to 378 µM (≈ 189 µg/mL). On Cruzipain, this compound had an inhibition constant (Ki) of 4.8 nM.

In turn, `CNC(=O)CSCC(=O)[C@H](Cc1ccccc1)NC(=O)[C@H](Cc1ccccc1)NC(=O)OCc1ccccc1` gave a Ki at Cruzipain of 15 nM.

`CC(C)C[C@H](NC(=O)OCc1cccnc1)C(=O)N[C@@H](CCc1ccccc1)C(=O)CSC(C)(C)C`: the Ki came to 44 nM on Procathepsin L, 1300 nM at Cathepsin B and 2 nM at Cruzipain.

Turning to `CC(=O)NCCSCC(=O)[C@H](Cc1ccccc1)NC(=O)[C@H](Cc1ccccc1)NC(=O)OCc1ccccc1`, the Ki at Cruzipain worked out at 34.3 nM.

Turning to `CC(C)C[C@H](NC(=O)OCc1ccncc1)C(=O)N[C@@H](Cc1ccccc1)C(=O)CSC(C)(C)C`, the figures for the inhibition constant Ki at Procathepsin L, at Cathepsin B and at Cruzipain were 28.8 nM, 4800 nM and 14.1 nM, respectively.

Compound `O=C(N[C@@H](Cc1ccccc1)C(=O)N[C@@H](CCc1ccccc1)C(=O)CSCCCc1ccccc1)OCc1cccnc1` (stereo in doubt; 16d) returned an inhibition constant Ki at Cruzipain of 5.4 nM.

As for `O=C(N[C@@H](Cc1ccccc1)C(=O)N[C@@H](CCc1ccccc1)C(=O)CSCCCc1ccccc1)OCc1cccnc1` (stereo in doubt; 16e), the figures for the inhibitory constant (Ki) at Procathepsin L, at Cathepsin B and at Cruzipain were 28.8 nM, 700 nM and 0.9 nM, respectively.

The values are drawn from ChEMBL document CHEMBL1135707, “Identification of potent and selective mechanism-based inhibitors of the cysteine protease cruzain using solid-phase parallel synthesis” (J Med Chem, 2002).
